Measured values pooled from the literature.
Each line is one published result; the experiments were not run side by side.
Target: Cyclin-dependent kinase 11B (CDK11B, Homo sapiens, UniProt P21127)
Method: competition with immobilised ligand

| Structure (SMILES) | test | setting | remaining binding [%] |
| --- | --- | --- | --- |
| c1cncc(-c2cccc(Nc3nccc(NC4CCCCC4)n3)c2)c1 | binding | 10 µM | 80 |
| CN(C)c1ncc(F)c(-c2cnn3ncccc23)n1 | binding | 1 µM | 100 |
| O=C(NCC1CCOCC1)c1n[nH]cc1NC(=O)c1c(F)cccc1F | binding | 1 µM | 96 |
| COc1ccnn2ncc(-c3ccnc(N(C)C)n3)c12 | binding | 1 µM | 100 |
| Cc1cnc(Nc2ccc(C(=O)N3CCC(N4CCCC4)CC3)cc2)nc1-c1cc2ccccc2s1 | binding | 1 µM | 100 |
| CO[C@H]1CC[C@H](CNc2ccc(S(=O)(=O)NC(=O)c3ccc(N4CCN(CC5=C(c6ccc(Cl)cc6)CC(C)(C)CC5)CC4)cc3Oc3cnc4[nH]ccc4c3)cc2[N+](=O)[O-])CC1 | cell-free assay | 1 µM | 98 |
| COc1cnc(Nc2cccc(S(N)(=O)=O)c2)nc1N1CCN(c2ccccc2)CC1 | binding | 1 µM | 99 |
| O=C(c1ccc(Nc2ncc(Cl)c(-c3ccc(Cl)s3)n2)cc1)N1CCC(N2CCCC2)CC1 | binding | 1 µM | 46 |
| O=C(NC[C@@H]1[C@H]2CN(C(=O)OCc3cc(C(F)(F)F)cc(C(F)(F)F)c3)C[C@@H]12)c1ccc2[nH]nnc2c1 | cell-free assay | 1 µM | 100 |
| CN(CCCC(F)(F)F)c1nccc(-c2cnn3ncccc23)n1 | binding | 1 µM | 94 |
| Nc1ncc2c(n1)-c1c([nH]c3ccc(C#CC4CC4)cc13)CCCC2 | binding | 1 µM | 91 |
| FC(F)(F)Oc1cccc(-c2cnc3ccc(-c4ccncc4)nn23)c1 | cell-free assay | 5 µM | 100 |
| CCN1CCN(Cc2ccc(C(=O)Nc3ccc(C)c(Oc4ccc5c(c4)CC(=O)N5)c3)cc2C(F)(F)F)CC1 | binding | 1 µM | 100 |
| N#CC1(c2ccccn2)CCN(Cc2cc(C(=O)N3CCCC3)c(=O)n3ccccc23)CC1 | cell-free assay | 1 µM | 80 |
| C[C@@H]1CCN(c2nccc(-c3cnn4ncccc34)n2)C1 | binding | 1 µM | 97 |
| CN(C)C(=O)Cn1cc(-c2nc([C@@](C)(c3ccc(-c4cnc(N)nc4)cc3)C3CC3)no2)cn1 | cell-free assay | 1 µM | 79 |
| Cc1cnn2ncc(-c3ccnc(N(C)C)n3)c2c1 | binding | 1 µM | 95 |
| CN(c1ccnc(CNc2nc(Nc3ccc4c(c3)CC(=O)N4)ncc2C(F)(F)F)n1)S(C)(=O)=O | cell-free assay | 1 µM | 91 |
| N[C@@H]1CCN(c2nccc(-c3cnn4ncccc34)n2)C1 | binding | 1 µM | 100 |
| O=C(c1ccc(Nc2nccc(-c3cc4ccccc4s3)n2)cc1)N1CCC(N2CCCC2)CC1 | binding | 1 µM | 71 |
| CC(=O)N1CCC(c2ccc(C(=O)NC(=N)N)cc2C(F)(F)F)CC1 | cell-free assay | 1 µM | 100 |
